Measurements taken from paper PMC7518337 (Chemistry of materials : a publication of the American …, 2018).

How the values were obtained:
[1] = test system: p53 and p21 expression; experiment: Western blot analysis of p53 and p21; assay type: cell-based; conditions: PSP-^DPMI 200 nM, Nutlin3 5 μM, 24 h, p53 in HCT116 p53^+/+, MCF7, A375, p21 in HCT116 p53^+/+, vs PSP, PBS control
[2] = test system: HCT116 p53^+/+ cells; experiment: Cell cycle distribution; assay type: cell-based; conditions: 200 nM PSP-^DPMI, 5 μM Nutlin3, 24 h
[3] = test system: xenografted HCT116 p53^+/+ tumors; experiment: In vivo antitumor activity in colon cancer xenograft model; design: species or system BALB/c nude mice; conditions: for amounts of apoptotic cells in xenograft tumors (TUNEL assay): compared to the control, Figure 6E
Summary of the method: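 Nude mice carried subcutaneous HCT116 p53+/+ xenografts in the right flank. They were randomised into groups of n = 6 and dosed every other day on days 1, 3, 5, 7, 9, 11 and 13. Test compounds and Nutlin-3 were given at 3 mg/kg, doxorubicin at 1.5 mg/kg, and PBS served as control. Tumors were excised on day 13 for H&E and TUNEL staining (×200). Mean ± s.e., n = 5.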

[4] = In vivo safety evaluation during and after anticancer treatment; design: species or system mice
Summary of the method: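 Xenograft-bearing nude mice were treated with test compound or doxorubicin control over a 13-day regimen. During and after treatment, blood counts (WBC, RBC, thrombocytes), liver weight, serum ALT and AST, and CRE and BUN were determined. A hospital clinical laboratory ran these by standard procedures. Liver and kidney sections were H&E stained. Mean ± s.e., t-test.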

[5] = clinical trial in liposarcoma; cited from earlier work

Row | Compound | expression of p53 or p21 [1] | cell cycle effect [2] | amounts of apoptotic cells in xenograft tumors (TUNEL assay) [3] | tumor pathomorphology (H&E) ([3]; tumors isolated on day 13, Figure 6C) | blood cell counts (WBCs, thrombocyte, RBCs) ([4]; Figure 8B–D) | kidney function and histology (CRE, BUN, H&E) ([4]; Figure 8I–K) | spleen health ([4]; Figure S15) | body weight ([4]; after a 13-day administration, Figure S14) | liver weight ([4]; compared to healthy mice, Figure 8E) | levels of liver enzymes ALT and AST ([4]; serum, compared to control or healthy mice, Figure 8F,G) | adverse events in patients [5]
1 | COc1ccc(C2=N[C@@H](c3ccc(Cl)cc3)[C@@H](c3ccc(Cl)cc3)N2C(=O)N2CCNC(=O)C2)c(OC(C)C)c1 [Nutlin3] | significantly increased the expression of p53 or p21 | arrest in G0/G1 phase | significantly increased |  |  |  |  |  |  |  | 
2 | COc1cccc2c1C(=O)c1c(O)c3c(c(O)c1C2=O)C[C@@](O)(C(=O)CO)C[C@@H]3O[C@H]1C[C@H](N)[C@H](O)[C@H](C)O1 [DOX, doxorubicin] |  |  | significantly increased | misshapen tumors and cells | a certain level of leukopenia and thrombopenia | symptoms of glomerular lesions | serious spleen failure | significant decrease of body weight | decreased liver weight | aberrant levels | 
3 | CCOc1cc(C(C)(C)C)ccc1C1=N[C@@](C)(c2ccc(Cl)cc2)[C@@](C)(c2ccc(Cl)cc2)N1C(=O)N1CCN(CCCS(C)(=O)=O)CC1 [RG7112] |  |  |  |  |  |  |  |  |  |  | thrombocytopenia and neutropenia have been seen in many patients
